Results as given in ChEMBL document CHEMBL4706616, “Design, synthesis, and evaluation of substituted 2-acylamide-1,3-benzo[d]zole analogues as agents against MDR- and XDR-MTB” (Eur J Med Chem, 2021).
≈ marks a conversion by molar mass, not a printed value.

Columns and labels:
[1] = tested on: Mycobacterium tuberculosis; assay: Antitubercular activity against Mycobacterium tuberculosis H37Rv assessed as bacterial growth inhibition by MABA; type: functional
HEK293 = assay: Cytotoxicity against human HEK293 cells assessed as reduction in cell viability incubated for 48 hrs by CCK8 assay; type: cell-based; conditions: HEK293, 48 h
[2] = Selectivity index, ratio of IC50 for human HEK293 cells to MIC for Mycobacterium tuberculosis; type: toxicity; conditions: read-out: Selectivity Index
In short: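 Ratio of HEK-293 IC50 (µM) to anti-Mtb MIC (µM).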

[3] = Tmax in Sprague-Dawley rat at 40 mg/kg, po measured upto 8 hrs by LC-MS/MS analysis; type: ADME, organism-based; conditions: in vivo
In short: (§1)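 Male SPF SD rats (180–220 g), fasted overnight, fed 4 h post-dose; single 40 mg/kg oral dose suspended in 5% DMSO/10% Solutol/85% water; n=3. Jugular blood at 0.25–8 h, plasma protein precipitated with MeOH containing internal standard, analysed by LC-MS/MS; AUC, Cmax, Tmax, MRT from plasma concentration data; mean ± SD.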

[4] = Cmax in Sprague-Dawley rat at 40 mg/kg, po measured upto 8 hrs by LC-MS/MS analysis; type: ADME, organism-based; parameters: route oral, dose 40 mg/kg, time <=8; conditions: in vivo; in short: as §1
[5] = AUC (0 to t) in Sprague-Dawley rat at 40 mg/kg, po measured upto 8 hrs by LC-MS/MS analysis; type: ADME, organism-based; parameters: route oral, dose 40 mg/kg, time <=8; conditions: in vivo; in short: as §1
[6] = Mean residence time in Sprague-Dawley rat at 40 mg/kg, po measured upto 8 hrs by LC-MS/MS analysis; type: ADME, organism-based; conditions: in vivo; in short: as §1
[7] = Acute toxicity in BALB/c mouse at 1000 mg/kg, po measured after 7 days; type: organism-based; conditions: in vivo, 168 h, time 7 day
In short: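 SPF female BALB/c mice, 18–22 g, groups of six; single 1000 mg/kg oral gavage in 0.5% CMC-Na; housed at 20–24°C; surviving mice counted over the observation period (14 days per methods, 7 days per results text).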

Staphylococcus aureus [8] = assay: Antibacterial activity against methicillin-sensitive Staphylococcus aureus ATCC 29213 assessed as bacterial growth inhibition incubated for 18 hrs by agar dilution method; type: functional
Staphylococcus aureus [9] = assay: Antibacterial activity against methicillin-resistant Staphylococcus aureus ATCC 33591 assessed as bacterial growth inhibition incubated for 18 hrs by agar dilution method; type: functional
[10] = tested on: Staphylococcus epidermidis; assay: Antibacterial activity against methicillin-sensitive Staphylococcus epidermidis ATCC 12228 assessed as bacterial growth inhibition incubated for 18 hrs by agar dilution method; type: functional
Enterococcus faecalis = assay: Antibacterial activity against Vancomycin-susceptible Enterococcus faecalis ATCC 29212 assessed as bacterial growth inhibition incubated for 18 hrs by agar dilution method; type: functional
Enterococcus faecium = assay: Antibacterial activity against vancomycin-resistant Enterococcus faecium ATCC 700221 assessed as bacterial growth inhibition incubated for 18 hrs by agar dilution method; type: functional
Escherichia coli = assay: Antibacterial activity against ESBLs negative Escherichia coli ATCC 25922 assessed as bacterial growth inhibition incubated for 18 hrs by agar dilution method; type: functional
Klebsiella pneumoniae [11] = assay: Antibacterial activity against ESBLs positive Klebsiella pneumoniae ATCC 700603 assessed as bacterial growth inhibition incubated for 18 hrs by agar dilution method; type: functional
Klebsiella pneumoniae [12] = assay: Antibacterial activity against ESBLs negative Klebsiella pneumoniae 7 assessed as bacterial growth inhibition incubated for 18 hrs by agar dilution method; type: functional
Pseudomonas aeruginosa = assay: Antibacterial activity against Pseudomonas aeruginosa ATCC 27853 assessed as bacterial growth inhibition incubated for 18 hrs by agar dilution method; type: functional
[13] = tested on: Acinetobacter calcoaceticus; assay: Antibacterial activity against Acinetobacter calcoaceticus ATCC 19606 assessed as bacterial growth inhibition incubated for 18 hrs by agar dilution method; type: functional

| SMILES | MIC [1] [µM] | IC50 (HEK293) [µM] | other results |
| --- | --- | --- | --- |
| O=C(Nc1nc2ccccc2o1)c1ccc(Cl)s1 | 14.3 (≈ 4 µg/mL) |  |  |
| Cc1nnsc1C(=O)Nc1nc2cc(-c3cccnc3)ccc2o1 | 2.96 (≈ 0.999 µg/mL) | 54.9 |  |
| Cc1nnsc1C(=O)Nc1nc2c(-c3ccccn3)cccc2o1 | 23.7 (≈ 8 µg/mL) |  |  |
| Cc1nnsc1C(=O)Nc1nc2c(ccc3cccnc32)o1 | 103 (≈ 32 µg/mL) |  |  |
| Cc1nnsc1C(=O)Nc1nc2ccc(Cl)cc2o1 | 0.42 (≈ 0.124 µg/mL) | 7.14 |  |
| Cc1nnsc1C(=O)Nc1nc2cc(F)ccc2o1 | 0.45 (≈ 0.125 µg/mL) | 42 |  |
| Cc1nnsc1C(=O)Nc1nc2c(Oc3ncccn3)cccc2o1 | 2.82 (≈ 0.999 µg/mL) | > 100 | selectivity ratio [2]: > 18; Tmax [3]: 2.83 h; Cmax [4]: 6.93 ng/mL; AUC(0-t) at 8 h [5]: 38 ng·h/mL; MRT [6]: 4.12 h |
| Cc1nnsc1C(=O)Nc1nc2c(OCc3ccccn3)cccc2o1 | 5.44 (≈ 2 µg/mL) | 61.8 |  |
| Cc1nnsc1C(=O)Nc1nc2cc(Br)ccc2o1 | 2.95 (≈ 1 µg/mL) | 45 |  |
| COC(=O)c1ccc(-c2ccc3oc(NC(=O)c4snnc4C)nc3c2)cc1 | 1.27 (≈ 0.501 µg/mL) |  |  |
| O=C(Nc1nc2ccccc2o1)c1ccco1 | 17.5 (≈ 4 µg/mL) | > 100 |  |
| Cc1nnsc1C(=O)Nc1nc2cc(C(C)(C)C)ccc2o1 | 0.4 (≈ 0.127 µg/mL) | 6.73 | selectivity ratio [2]: 17; Activity [7]: Non-Toxic; Tmax [3]: ≥ 8 h; Cmax [4]: 6840 ng/mL; AUC(0-t) at 8 h [5]: 24800 ng·h/mL; MRT [6]: 5.26 h; MIC (Staphylococcus aureus [8]): 6.32 µM (≈ 2 µg/mL); MIC (Staphylococcus aureus [9]): 6.32 µM (≈ 2 µg/mL); MIC [10]: 6.32 µM (≈ 2 µg/mL); MIC (Enterococcus faecalis): 12.6 µM (≈ 4 µg/mL); MIC (Enterococcus faecium): 12.6 µM (≈ 4 µg/mL); MIC (Escherichia coli): > 405 µM; MIC (Klebsiella pneumoniae [11]): > 405 µM; MIC (Klebsiella pneumoniae [12]): > 405 µM; MIC (Pseudomonas aeruginosa): > 405 µM; MIC [13]: > 405 µM |
| Cc1nnsc1C(=O)Nc1nc2cc(-c3ccccn3)ccc2o1 | 0.74 (≈ 0.25 µg/mL) | > 100 | selectivity ratio [2]: > 270; Activity [7]: Non-Toxic; Tmax [3]: ≥ 8 h; Cmax [4]: 9050 ng/mL; AUC(0-t) at 8 h [5]: 27800 ng·h/mL; MRT [6]: 5.59 h; MIC (Staphylococcus aureus [8]): 5.93 µM (≈ 2 µg/mL); MIC (Staphylococcus aureus [9]): 1.48 µM (≈ 0.499 µg/mL); MIC [10]: 2.96 µM (≈ 0.999 µg/mL); MIC (Enterococcus faecalis): 11.9 µM (≈ 4 µg/mL); MIC (Enterococcus faecium): 5.93 µM (≈ 2 µg/mL); MIC (Escherichia coli): > 379 µM; MIC (Klebsiella pneumoniae [11]): > 379 µM; MIC (Klebsiella pneumoniae [12]): > 379 µM; MIC (Pseudomonas aeruginosa): > 379 µM; MIC [13]: > 379 µM |
| Cc1nnsc1C(=O)Nc1nc2cc(-c3cnn(C)c3)ccc2o1 | 1.47 (≈ 0.5 µg/mL) |  |  |
| Cc1ccc2oc(NC(=O)c3snnc3C)nc2c1 | 1.82 (≈ 0.499 µg/mL) | 21.9 |  |
| COC(=O)c1ccc2oc(NC(=O)c3snnc3C)nc2c1 | 3.14 (≈ 1 µg/mL) |  |  |
| Cc1nnsc1C(=O)Nc1nc2cc(N3CCOCC3)ccc2o1 | 11.6 (≈ 4 µg/mL) | 18.3 |  |

| SMILES | MIC [1] [µM] | IC50 (HEK293) [µM] | other results |
| --- | --- | --- | --- |
| Cc1nnsc1C(=O)Nc1nc2ccccc2[nH]1 | 30.9 (≈ 8 µg/mL) | > 100 |  |
| Cc1nnsc1C(=O)Nc1nc2c(ccc3ccccc32)o1 | 103 (≈ 32 µg/mL) | 80.9 |  |
| Cc1nnsc1C(=O)Nc1nc2cc(Cl)ccc2o1 | 0.42 (≈ 0.124 µg/mL) | 6.65 | selectivity ratio [2]: 4; Activity [7]: Non-Toxic |
| Cc1nnsc1C(=O)Nc1nc2c(Br)cccc2o1 | 1.47 (≈ 0.499 µg/mL) | 10.6 |  |
| O=C(Nc1nc2ccccc2o1)c1cccs1 | 16.4 (≈ 4 µg/mL) | 81.9 |  |
| Cc1nnsc1C(=O)Nc1nc2ccccc2s1 | 28.9 (≈ 8 µg/mL) | > 100 |  |
| Cc1nnsc1C(=O)Nc1nc2ccccc2o1 | 0.48 (≈ 0.125 µg/mL) | 19.6 |  |
| Cc1nnsc1C(=O)Nc1nc2cc(-c3ccncc3)ccc2o1 | 1.48 (≈ 0.499 µg/mL) |  |  |
| Cc1nnsc1C(=O)Nc1nc2ncccc2o1 | 7.66 (≈ 2 µg/mL) | 15.2 |  |
| Cc1nnsc1C(=O)Nc1nc2c(ccc3ncccc32)o1 | 103 (≈ 32 µg/mL) | 59 |  |
| Cc1nnsc1C(=O)Nc1nc2ccc(C(C)(C)C)cc2o1 | 3.16 (≈ 1 µg/mL) | 2.42 |  |
| O=C(Nc1nc2ccccc2o1)c1ccccc1 | 269 (≈ 64 µg/mL) | > 100 |  |
| CC[C@@H](CO)NCCN[C@@H](CC)CO [ETHAMBUTOL] | < 2.45 |  |  |
| NNC(=O)c1ccncc1 [ISONIAZID] | < 3.65 |  |  |
| CO[C@H]1/C=C/O[C@@]2(C)Oc3c(C)c(O)c4c(O)c(c(/C=N/N5CCN(C)CC5)c(O)c4c3C2=O)NC(=O)/C(C)=C\C=C\[C@H](C)[C@H](O)[C@@H](C)[C@@H](O)[C@@H](C)[C@H](OC(C)=O)[C@@H]1C [RIFAMPIN] | < 0.61 |  |  |
| CN[C@@H]1[C@H](O[C@H]2[C@H](O[C@H]3[C@H](O)[C@@H](O)[C@H](N=C(N)N)[C@@H](O)[C@@H]3N=C(N)N)O[C@@H](C)[C@]2(O)C=O)O[C@@H](CO)[C@H](O)[C@H]1O [STREPTOMYCIN] | < 0.69 |  |  |
